Bioassay records deposited in PubChem BioAssay by several laboratories.
UCH37 inh = inhibitors of human deubiquitinating enzyme UCH37; Q9Y5K5; purified proteasome/UCH37, Ub-AMC cleavage fluorescence; inhibition, % (concentration not given with the values); 330,000 tested, 0.33% active; AID 588478;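 active = mean inhibition over replicate wells above about 20%, limit read from the data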;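 also: 0% = compound-free wells with enzyme and 100% = wells lacking proteasome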
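System: Proteasome-associated human UCH37 deubiquitinase; Input: 0.15 nM proteasome in added enzyme buffer; Also added: Ub-AMC substrate from 1 µM stock; Incubation: 30 min compound-proteasome preincubation then 25 min substrate reaction, room temperature; Detection: fluorescence, ex 355 nm, em 460 nm; Read-out: % inhibition of Ub-AMC cleavage fluorescence; Benchmarks: no-proteasome and no-compound wells.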
NALP3 yeast inh = blocks the NALP3 inflammasome reconstituted in yeast | Yeast reconstituted NLRP3/ASC/caspase-1, beta-gal luminescence, 24 h | inhibition, % at 10 µM | 330,000 tested, 0.39% active | AID 2825;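 active = inhibition of 50% or more; inactive = inhibition below 50%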;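 also: plate controls were induced DMSO wells for no effect and uninduced yeast grown without galactose for full effect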
ATG4B inh = ATG4B (human) cysteine protease inhibition; inhibition, % at 8.33 µM; Q9Y4P1; 340,000 tested, 0.51% active; ATG4B cleavage of LC3-PLA2, NBD-HPC fluorescence, 1 h; in the data active = inhibition above about 40%
Calb FLC = affects C. albicans growth with fluconazole; C. albicans CaCi-2 + fluconazole, Alamar Blue growth, 48 h; growth inhibition, % (concentration not given with the values); 300,000 tested, 0.57% active;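 active = growth inhibition above about 58% in most replicates, limit read from the data, passing the limit was not always enough; inconclusive = exactly half the replicates above a set limit; inactive = most replicates below a set limit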;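 also: all wells also contain fluconazole at 8 µg/ml as a sub-toxic cotreatment; 0% = median of DMSO wells and 100% = median of geldanamycin control wells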
NALP1 inh = NALP1 inhibition; S. cerevisiae NALP1/ASC/caspase-1 growth, X-gal OD620, 72 h; inhibition, % at 10 µM; 280,000 tested, 0.61% active; AID 2071; in the data active = inhibition mostly above about 24%, no sharp cut-off; inactive = mostly below about 32%
ALR H2O2 inh = human ALR oxidase inhibition via reduced H2O2 | P55789 | purified ALR, DTT oxidation, H2O2 HRP-luminol luminescence | inhibition, % (test concentration not listed) | 290,000 tested, 3.8% active | AID 485317;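 active = mean replicate inhibition above about 79%, with every replicate also reaching it, limit read from the data; inconclusive = only one of the two criteria met; inactive = mean below limit and not every replicate reaching it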
Target sequence (P55789 whole entry, looked up): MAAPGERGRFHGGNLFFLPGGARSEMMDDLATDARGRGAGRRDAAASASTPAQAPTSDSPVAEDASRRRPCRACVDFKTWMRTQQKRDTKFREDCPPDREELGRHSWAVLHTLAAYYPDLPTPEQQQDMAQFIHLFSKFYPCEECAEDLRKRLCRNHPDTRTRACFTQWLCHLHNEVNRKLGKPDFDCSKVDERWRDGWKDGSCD
Active calls of the source: *; ? = inconclusive; . = not tested or not shown. An excerpt weighted towards active compounds, which were near 4.8% of everything screened.

SMILES	UCH37 inh	NALP3 yeast inh	ATG4B inh	Calb FLC	NALP1 inh	ALR H2O2 inh
O=C(/C=C/c1ccc(O)cc1)c1c(O)cc(O)cc1O	1.5	-3.5	-6.8	6.6	-12.2	98.4*
COc1cccc(NC(=O)c2ccc(C(=O)c3ccccc3)o2)c1	-1.8	2.1	-35.5	-3.2	4.0	.
Cc1cnc(C(=O)N2CCc3c([nH]c4ccccc34)C2c2ccc(F)cc2)cn1 (stereo not given)	1.8	13.9	-7.7	?	8.3	-5.5
O=C(O)CCC(=NNC(=O)c1ccc(F)cc1)c1ccc(Br)cc1	5.2	.	.	.	.	.
COc1ccc(OCC(=O)Nc2ccccc2-c2ccccc2)cc1	2.1	17.9	3.3	10.1	-7.3	5.0
O=C(CCCn1c(SCC(=O)c2ccc(O)c(O)c2)nc2ccccc2c1=O)NCC1CCCO1 (stereo not given)	7.9	7.2	6.1	-21.6	-9.4	98.8*
N#Cc1c(-c2ccc(Cl)cc2)cc(-c2ccccc2)nc1SCC(=O)O	-5.4	12.5	21.5	88.2*	5.1	41.8
O=S(=O)(c1ccc(Cl)cc1)N1CCN(Cc2ccc(O)c3ncccc23)CC1	5.7	6.9	-1.2	94.6*	6.3	-1.7
COc1ccc(N2CCN(CCCNC(=O)C3(S(=O)(=O)c4ccc(Cl)cc4)CC3)CC2)cc1	0.9	9.4	-4.5	0.3	-23.0	85.5*
O=C(CCSCc1ccc(Cl)cc1)NCCc1ccccc1	2.3	33.0	5.3	6.0	25.5	-2.6
C(=NNc1nc2ccccc2[nH]1)C1CCCCC1	-1.8	.	.	.	.	.
COc1cc(/C=C(\C#N)C(=O)NC(C)C)cc(Cl)c1O	.	7.8	-5.0	63.5	-8.1	97.2*
CCOc1ccccc1C1N=C(c2ccc(OC)cc2)CC(c2ccccc2O)N1 (stereo not given)	-1.1	32.9	-0.1	1.7	2.1	96.2*
O=[N+]([O-])c1nn(-c2ccc(Cl)cc2)n(O)c1=NCc1cccnc1	7.4	-9.2	8.9	88.5*	-19.0	4.6
Cc1ccc(S(=O)(=O)NN=C2CCCCC2C2CCCCC2)cc1[N+](=O)[O-] (stereo not given)	5.4	.	.	.	.	.
Cc1ccc(NC(=O)CSCC(=O)Nc2ccc(N3CCOCC3)c(Cl)c2)cc1	-2.4	14.2	-6.3	-2.1	0.8	97.7*
COc1cc(OC)cc(C(=O)/C=C2\Sc3ccccc3N2C)c1	-25.2	24.7	-8.9	-1.9	1.6	-3.8
COc1ccccc1/C=C/C(=O)NCC(=O)NN=Cc1ccccc1[N+](=O)[O-]	7.0	.	.	.	.	.
ClCC1=Nc2cccc3cccc(c23)N1	.	4.8	.	-1.6	.	99.1*
Nc1ccccc1NC1=CC(=O)CC(c2ccccc2)C1 (stereo not given)	4.9	7.7	.	-1.6	6.6	48.3
CCN(CCCNC(=O)CN1C(=O)COc2ccccc21)c1cccc(C)c1	0.4	1.6	-13.7	7.0	-6.9	99.4*
Oc1ccc(NC(=S)N=Nc2c(O)[nH]c3ccc(Br)cc23)cc1	4.1	26.2	8.5	-4.1	-10.7	.
COc1ccc(NC(=O)CC(C)=NNC(=O)C(=O)NC2CCCCC2)c(OC)c1	0.5	.	.	.	.	.
COc1ccc(C=NNC(=O)c2ccncc2)cc1CN1CCCc2ccccc21	6.1	.	.	.	.	.
Cc1cccc(NNC(=O)C(=O)NNc2cccc(C)c2)c1	3.3	24.1	-9.0	99.7*	21.2	98.3*
SMILES	UCH37 inh	NALP3 yeast inh	ATG4B inh	Calb FLC	NALP1 inh	ALR H2O2 inh
CC1=NNC(=O)C1CCC(=O)NN=C/C=C/c1ccccc1 (stereo not given)	3.2	.	.	.	.	.
Cc1ccc(S(=O)(=O)N(C(=O)c2ccncc2)c2ccc(OC(=O)c3ccncc3)c3ccccc23)c(C)c1	3.9	5.7	-8.2	-1.0	5.8	-30.3
Cc1ccc(NC(=S)NCc2ccc3[nH]c4c(c3c2)CCCC4)cc1	2.4	27.0	0.0	-9.2	14.9	-2.6
N#CCSCC(=O)Nc1ccc(Cl)cc1	5.3	2.0	-2.4	-14.2	4.2	98.5*
CCc1cn(S(=O)(=O)c2ccccc2OC)nc1N	4.8	-7.9	-5.2	5.4	-6.9	-2.7
O=C(O)CNS(=O)(=O)Cc1ccccc1	0.9	-3.8	-11.6	-9.1	6.4	.
O=C(CCS(=O)(=O)c1ccc(Cl)cc1)Nc1nc(-c2cccnc2)cs1	5.7	-10.1	-3.1	-5.5	-19.0	-1.9
CN1CCN(c2nc(-c3cccs3)cs2)CC1	0.9	5.6	-8.3	32.3	11.1	-12.4
Cc1ccc(Sc2ncccc2C(=O)NCc2cc([N+](=O)[O-])ccc2O)cc1C	8.4	10.8	3.1	35.1	-4.2	89.2*
N#Cc1ccccc1S(=O)(=O)N1CCN(C(=O)Cc2coc3cc(O)ccc23)CC1	0.4	11.7	-5.5	.	.	98.9*
CCc1c(C)c(C#N)c2nc3ccccc3n2c1NCCN(C)C	-42.7	36.1	-1.5	43.1	32.2*	11.3
CC(=O)Nc1ccc(S(=O)(=O)N2CCN(Cc3cccs3)CC2)cc1	0.1	0.1	-5.1	-4.6	26.3*	-13.8
